Test results reported in ChEMBL document CHEMBL1153035, “Desmethoxymajusculamide C, a cyanobacterial depsipeptide with potent cytotoxicity in both cyclic and ring-opened forms” (J Nat Prod, 2009).
The source made the active and inactive calls. No cut-off for these calls is given here. Starred links: 1 amine or outer side, 2 acyl side, 3 side chain; linkers in the order of their positions; H or OH if unused. Non-standard residues stand in square brackets, D forms with d. Residues, ends and D or L forms follow the SMILES beside them. *: point of attachment. X1 = CC[C@H](C)[C@H](OC(=O)[C@@H](C)[C@@H](CC)N[*:1])C(=O)[*:2]; Pentanoyl(2S-OH,3S-Me) = CC[C@H](C)[C@H](O)C(=O)*; X2 = C[C@H](N[*:1])C(=O)C(C)(C)C(=O)[*:2]; NMeF = CN[C@@H](Cc1ccccc1)C(=O)O; NMeI = CC[C@H](C)[C@H](NC)C(=O)O; X3 = CC[C@@H](N*)[C@H](C)C(=O)O; NMeV = CN[C@H](C(=O)O)C(C)C

Experiments:
HCT-116 [1] = experiment: Cytotoxicity against human HCT116 cells assessed as clonogenic concentration required for 10% surviving fraction after 24 hrs; type: functional
How it was run: (§1)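 HCT-116 cells seeded at 200 or 20,000 per 60 mm dish in RPMI + 10% FBS. Drug added at a final top concentration of 10 µg/mL (10.5 µM) with 10-fold dilutions, for 2 h or 24 h then replaced by drug-free medium, or left continuously (168 h). After 7 days, colonies stained with methylene blue; colonies of ≥50 cells counted and normalized to untreated control.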

HCT-116 [2] = experiment: Antitumor activity against human HCT116 cells xenografted in SCID mouse at 0.62 mg/kg, iv daily for 5 days relative to control; type: functional, organism-based; design: dose 0.62 mg/kg
How it was run: (§2)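 HCT-116 tumor cells from tissue, 10^6 implanted subcutaneously into pooled SCID mice (>17 g, weights within 5 g), 5 per group. Starting 1 day after inoculation, bolus tail-vein iv daily for 5 days. Vehicle: DMSO stock diluted 1:1 with Cremophor-propylene glycol (40:60), then ≥10-fold with saline. Minimum %T/C reported; sacrifice at day 30.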

HCT-116 [3] = experiment: Antitumor activity against human HCT116 cells xenografted in SCID mouse assessed as tumor growth rate at 0.31 mg/kg, iv dosed daily for 5 days relative to control; type: functional, organism-based; design: dose 0.31 mg/kg; how it was run: as §2
[4] = Selectivity ratio, IC50 for […] cells to IC50 for human HCT116 cells; type: functional
HCT-116 [5] = experiment: Selectivity ratio, IC50 for human H460 cells to IC50 for human HCT116 cells; type: functional
NCI-H460 = experiment: Cytotoxicity against human H460 cells after 24 hrs; type: functional, cell-based; conditions: NCI-H460, 24 h
A10 = experiment: Effect on actin cytoskeleton in rat A10 cells assessed as loss of F-actin filament at 52 nM by TRITC-phalloidin staining; type: functional, cell-based
How it was run: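 A-10 cells on glass coverslips in BME + 10% fetal calf serum, exposed 24 h, then fixed with 3% paraformaldehyde, permeabilized with 0.2% Triton X-100, and reduced with NaBH4. Stained 45 min with 100 nM TRITC-phalloidin plus DAPI. F-actin examined by fluorescence microscopy against vehicle-treated control.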

HCT-116 [6] = experiment: Cytotoxicity against human HCT116 cells after 120 hrs; conditions: HCT-116, 120 h
HCT-116 [7] = experiment: Cytotoxicity against human HCT116 cells assessed as clonogenic concentration required for 10% surviving fraction after 7 days; type: functional; how it was run: as §1
[8] = Toxicity in human HCT116 cells xenografted in SCID mouse assessed as maximum tolerated dose; type: organism-based, HCT-116; conditions: in vivo, read-out: Activity
[9] = Cytotoxicity against mouse Neuro2a cells after 24 hrs; type: functional, cell-based; conditions: N2a
MDA-MB-435 [10] = experiment: Cytotoxicity against human MDA-MB-435 cells after 24 hrs; type: functional, cell-based; conditions: MDA-MB-435, 24 h
HCT-116 [11] = experiment: Cytotoxicity against human HCT116 cells assessed as clonogenic concentration required for 10% surviving fraction after 2 hrs; type: functional; how it was run: as §1
MDA-MB-435 [12] = experiment: Selectivity ratio, IC50 for human MDA-MB-435 cells to IC50 for human HCT116 cells; type: functional

| Compound | Activity (HCT-116 [1]) | Activity (HCT-116 [2]) | Activity (HCT-116 [3]) | Ratio IC50 [4] | Ratio IC50 (HCT-116 [5]) | IC50 (NCI-H460) | Activity (A10) | IC50 (HCT-116 [6]) | Activity (HCT-116 [7]) | MTD [8] | IC50 [9] | IC50 (MDA-MB-435 [10]) | Activity (HCT-116 [11]) | Ratio IC50 (MDA-MB-435 [12]) |
| --- | --- | --- | --- | --- | --- | --- | --- | --- | --- | --- | --- | --- | --- | --- |
| CC[C@H](C)[C@@H]1OC(=O)[C@@H](C)[C@@H](CC)NC(=O)[C@H](C)NC(=O)C(C)(C)C(=O)[C@H](C)NC(=O)[C@H](Cc2ccccc2)N(C)C(=O)[C@H](C(C)C)N(C)C(=O)CNC(=O)[C@H]([C@@H](C)CC)N(C)C(=O)CNC1=O [DESMETHOXYMAJUSCULAMIDE C] (cyclo(A[X1]G[NMeI]G[NMeV][NMeF][X2])) | >10.5 µM | Active | Active | 10 | 5 | 63 nM | Active | 20 nM | 2.1 nM | 2.5 mg/kg | > 1000 nM | 220 nM | >10.5 µM | 11 |
| CC[C@H](C)[C@H](O)C(=O)NCC(=O)N(C)[C@H](C(=O)NCC(=O)N(C)[C@H](C(=O)N(C)[C@@H](Cc1ccccc1)C(=O)N[C@@H](C)C(=O)C(C)(C)C(=O)N[C@@H](C)C(=O)N[C@H](CC)[C@H](C)C(=O)O)C(C)C)[C@@H](C)CC ({Pentanoyl(2S-OH,3S-Me)}-G[NMeI]G[NMeV][NMeF][X2]A-X3) |  |  |  | 10 | 5 | 94 nM | Active | 16 nM |  |  | > 1000 nM | 230 nM |  | 14 |
